Activity calls are given as the source filed them. The calls are words filed in the database; no cut-off is given here.
Experiments:
Hepatitis C virus [1] = assay: Antiviral activity against Hepatitis C virus JFH-1 infected in human Huh7.5.1 cells measured 48 hrs post infection by luciferase reporter gene assay; type: functional, organism-based, Hepacivirus hominis; settings: JFH-1, Huh-7, 48 h
How it was run: (§1)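 Huh7.5.1 cells were seeded and grown 24 h at 37 °C, 5% CO₂. They were then treated with serially diluted compound and infected with Renilla luciferase-linked HCV(JFH-1) reporter virus. Luminescence was read at 48 hpi, and EC₅₀ and CC₅₀ were derived from it. SI is CC₅₀/EC₅₀. Results are the mean of three independent experiments with SD.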

[2] = Selectivity index, ratio of CC50 for human Huh7.5.1 cells infected with Hepatitis C virus JFH-1 to EC50 for Hepatitis C virus JFH-1 infected in human Huh7.5.1 cells; type: toxicity, cell-based, Huh-7; settings: read-out: Ratio CC50/EC50; how it was run: as §1
[3] = Cytotoxicity against human Huh7.5.1 cells infected with Hepatitis C virus JFH-1 measured 48 hrs post infection by luciferase reporter gene assay; type: cell-based, Huh-7; how it was run: as §1
Hepatitis C virus [4] = assay: Antiviral activity against Hepatitis C virus JFH-1 infected in human Huh7.5.1 cells assessed as inhibition of viral entry at 2 uM treated 1 hr post infection incubated for 24 hrs by luciferase reporter gene assay; type: functional, organism-based; settings: Hepacivirus hominis, Huh-7
How it was run: (§2)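 Huh7.5.1 cells were seeded at 3×10⁴/well in 10% FBS-DMEM and grown overnight at 37 °C, 5% CO₂. Compound was added with 100 TCID₅₀ of HCV(JFH-1) Renilla luciferase reporter virus (0 h), or at -6 to 10 hpi. Cells were incubated 24 h at 37 °C, and luciferase activity was compared with 0.5% DMSO mock cultures.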

Hepatitis C virus [5] = assay: Antiviral activity against Hepatitis C virus JFH-1 infected in human Huh7.5.1 cells assessed as inhibition of viral entry at 2 uM treated immediately after viral infection incubated for 24 hrs by luciferase reporter gene assay; type: functional, organism-based; settings: Hepacivirus hominis, Huh-7; how it was run: as §2
Hepatitis C virus [6] = assay: Antiviral activity against Hepatitis C virus JFH-1 infected in human Huh7.5.1 cells assessed as inhibition of viral RNA replication at 2 uM treated 2 to 10 hrs post infection incubated for 24 hrs by luciferase reporter gene assay; type: functional, organism-based; settings: Hepacivirus hominis, Huh-7; how it was run: as §2
Hepatitis C virus [7] = assay: Antiviral activity against Hepatitis C virus JFH-1 infected in human Huh7.5.1 cells assessed as inhibition of viral entry at 2 uM treated 2 to 6 hrs prior infection incubated for 24 hrs by luciferase reporter gene assay; type: functional, organism-based; settings: Hepacivirus hominis, Huh-7; how it was run: as §2
Hepatitis C virus [8] = assay: Antiviral activity against Hepatitis C virus JFH-1 infected in human Huh7.5.1 cells assessed as inhibition of viral entry at 5 uM treated 2 to 6 hrs prior infection incubated for 24 hrs by luciferase reporter gene assay; type: functional, organism-based; settings: Hepacivirus hominis, Huh-7; how it was run: as §2
Hepatitis C virus [9] = assay: Antiviral activity against Hepatitis C virus JFH-1 infected in human Huh7.5.1 cells assessed as inhibition of viral entry at 5 uM treated immediately after viral infection incubated for 24 hrs by luciferase reporter gene assay; type: functional, organism-based; settings: Hepacivirus hominis, Huh-7; how it was run: as §2
Hepatitis C virus [10] = assay: Antiviral activity against Hepatitis C virus JFH-1 infected in human Huh7.5.1 cells assessed as inhibition of viral entry at 5 uM treated 1 hr post infection incubated for 24 hrs by luciferase reporter gene assay; type: functional, organism-based; settings: Hepacivirus hominis, Huh-7; how it was run: as §2
Hepatitis C virus [11] = assay: Antiviral activity against Hepatitis C virus JFH-1 infected in human Huh7.5.1 cells assessed as inhibition of viral RNA replication at 5 uM treated 2 to 10 hrs post infection incubated for 24 hrs by luciferase reporter gene assay; type: functional, organism-based; settings: Hepacivirus hominis, Huh-7; how it was run: as §2

Row | Structure (SMILES) | EC50 (Hepatitis C virus [1]) | selectivity ratio [2] | CC50 at 48 h [3] | other results
1 | CC1=NN(c2ccc(Cl)cc2)C(=O)/C1=C/c1cn(CC(O)CNCCCN2CCOCC2)c2ccccc12 (racemic) | 3.42 µM | 5.12 | 17.5 µM | 
2 | CC1=NN(c2cccc(C(F)(F)F)c2)C(=O)/C1=C/c1cn(CC2CO2)c2ccccc12 (centres undefined) | 5.94 µM | 4.23 | 25.1 µM | 
3 | CC1=NN(c2ccc(Cl)cc2)C(=O)/C1=C/c1cn(CC2CO2)c2ccccc12 (centres undefined) | 6.82 µM | 5.17 | 35.3 µM | 
4 | CC1=NN(c2ccc(C)cc2)C(=O)/C1=C/c1cn(CC(O)CNCCCN2CCOCC2)c2ccccc12 (racemic) | 1.83 µM | 19.8 | 36.2 µM | 
5 | CC1=NN(c2ccc(F)cc2)C(=O)/C1=C/c1cn(CC(O)CNCCCN2CCOCC2)c2ccccc12 (racemic) | 1.02 µM | 45.6 | 46.5 µM | inhibition (Hepatitis C virus [4]): Active; inhibition (Hepatitis C virus [5]): Active; inhibition (Hepatitis C virus [6]): inactive; inhibition (Hepatitis C virus [7]): Active
6 | CC1=NN(c2ccccc2)C(=O)/C1=C/c1cn(CC(O)CN2CCOCC2)c2ccccc12 (racemic) | 21.9 µM | > 2.29 | > 50 µM | 
7 | CC1=NN(c2cccc(F)c2)C(=O)/C1=C/c1cn(CC2CO2)c2ccccc12 (centres undefined) | 2.65 µM | 9.67 | 25.6 µM | 
8 | CCCCN(CCCC)CC(O)Cn1cc(/C=C2/C(=O)N(c3ccccc3)N=C2C)c2ccccc21 (racemic) | > 50 µM |  | > 50 µM | 
9 | CC1=NN(c2ccc(F)cc2)C(=O)/C1=C/c1cn(C[C@H](O)CNCCCN2CCOCC2)c2ccccc12 | 0.72 µM | > 69.4 | > 50 µM | 
10 | CC1=NN(c2ccccc2)C(=O)/C1=C/c1cn(C[C@H](O)CNCCCN2CCOCC2)c2ccccc12 | 1.25 µM | > 40 | > 50 µM | 
11 | CC1=NN(c2ccccc2F)C(=O)/C1=C/c1cn(CC(O)CNCCCN2CCOCC2)c2ccccc12 (racemic) | 2.79 µM | 12.3 | 34.2 µM | 
12 | CC1=NN(c2cccc(C(F)(F)F)c2)C(=O)/C1=C/c1cn(CC(O)CNCCCN2CCOCC2)c2ccccc12 (racemic) | 2.08 µM | 8.57 | 17.8 µM | 
13 | CC1=NN(c2ccccc2)C(=O)/C1=C/c1cn(CC(O)CNCCCCN2CCOCC2)c2ccccc12 (racemic) | 2.03 µM | 4 | 8.13 µM | 
14 | CC1=NN(c2ccccc2)C(=O)/C1=C/c1cn(CC2CC2)c2ccccc12 | 21.5 µM | > 2.32 | > 50 µM | 
15 | CC1=NN(c2cccc(F)c2)C(=O)/C1=C/c1cn(CC(O)CNCCCN2CCOCC2)c2ccccc12 (racemic) | 0.92 µM | 23.3 | 21.5 µM | 
16 | CC1=NN(c2ccccc2)C(=O)/C1=C/c1cn(CC(O)CNCc2ccccc2)c2ccccc12 (racemic) | > 50 µM |  | > 50 µM | 
17 | COc1ccc(N2N=C(C)/C(=C\c3cn(CC4CO4)c4ccccc34)C2=O)cc1 (centres undefined) | 2.06 µM | 5.76 | 11.9 µM | 
18 | CC1=NN(c2ccc(F)cc2)C(=O)/C1=C/c1cn(CC2CO2)c2ccccc12 (centres undefined) | 3.24 µM | > 15.4 | > 50 µM | 

Row | Structure (SMILES) | EC50 (Hepatitis C virus [1]) | selectivity ratio [2] | CC50 at 48 h [3] | other results
19 | CC1=NN(c2ccc(F)cc2)C(=O)/C1=C/c1cn(C[C@@H](O)CNCCCN2CCOCC2)c2ccccc12 | 7.12 µM | 4.86 | 34.6 µM | 
20 | CC1=NN(c2ccccc2)C(=O)/C1=C/c1cn(CC2CO2)c2ccccc12 (centres undefined) | 5.78 µM | 8.02 | 46.3 µM | inhibition (Hepatitis C virus [8]): Active; inhibition (Hepatitis C virus [9]): Active; inhibition (Hepatitis C virus [10]): Active; inhibition (Hepatitis C virus [11]): inactive
21 | CC1=NN(c2ccccc2)C(=O)/C1=C/c1cn(C[C@@H](O)CNCCCN2CCOCC2)c2ccccc12 | 8.06 µM | 2.67 | 21.5 µM | 
22 | CC1=NN(c2ccccc2)C(=O)/C1=C/c1c[nH]c2ccccc12 | 24.5 µM | > 2.03 | > 50 µM | 
23 | CC1=NN(c2ccc(C(F)(F)F)cc2)C(=O)/C1=C/c1cn(CC2CO2)c2ccccc12 (centres undefined) | 7.86 µM | 5.14 | 40.4 µM | 
24 | CC1=NN(C)C(=O)/C1=C/c1cn(CC2CO2)c2ccccc12 (centres undefined) | > 50 µM |  | > 50 µM | 
25 | CC1=NN(c2cccc(F)c2)C(=O)/C1=C/c1cn(C[C@@H](O)CNCCCN2CCOCC2)c2ccccc12 | 5.87 µM | 3.97 | 23.3 µM | 
26 | COc1ccc(N2N=C(C)/C(=C\c3cn(CC(O)CNCCCN4CCOCC4)c4ccccc34)C2=O)cc1 (racemic) | 2.05 µM | 7.53 | 15.4 µM | 
27 | CC1=NN(c2ccccc2)C(=O)/C1=C/c1cn(CC(O)CNCCN2CCOCC2)c2ccccc12 (racemic) | 5.46 µM | 7.76 | 42.4 µM | 
28 | CC1=NN(c2ccccc2)C(=O)/C1=C/c1cn(Cc2ccccc2)c2ccccc12 | 17.4 µM | > 2.88 | > 50 µM | 
29 | CC1=NN(c2ccccc2)C(=O)/C1=C/c1cn(C)c2ccccc12 | 21.2 µM | > 2.36 | > 50 µM | 
30 | CC1=NN(c2cccc(F)c2)C(=O)/C1=C/c1cn(C[C@H](O)CNCCCN2CCOCC2)c2ccccc12 | 0.74 µM | 42 | 31.1 µM | 
31 | CC1=NN(c2ccccc2F)C(=O)/C1=C/c1cn(CC2CO2)c2ccccc12 (centres undefined) | 5.11 µM | 5.95 | 30.4 µM | 
32 | CC1=NN(c2ccccc2)C(=O)/C1=C/c1cn(CC(O)CNCCCN2CCOCC2)c2ccccc12 (racemic) | 2.04 µM | 17.6 | 35.8 µM | 
33 | CC1=NN(c2ccc(C)cc2)C(=O)/C1=C/c1cn(CC2CO2)c2ccccc12 (centres undefined) | 3.06 µM | 4.24 | 13.2 µM | 
34 | CC1=NN(c2ccc(C(F)(F)F)cc2)C(=O)/C1=C/c1cn(CC(O)CNCCCN2CCOCC2)c2ccccc12 (racemic) | 4.63 µM | 2.44 | 11.3 µM | 
35 | CCCCNCC(O)Cn1cc(/C=C2/C(=O)N(c3ccccc3)N=C2C)c2ccccc21 (racemic) | > 50 µM |  | > 50 µM | 

— ChEMBL document CHEMBL3792333, “The discovery of indole derivatives as novel hepatitis C virus inhibitors” (Eur J Med Chem, 2016)
